Compound activity (PubChem)
Arrestin-AP2 inh: inhibitors of human beta-arrestin and AP2 interaction | FITC-arrestin peptide / GST-AP2 beads, flow cytometry; AP2 beta2 appendage carries R879A mutation | inhibition, % at 10 µM | 0.31% of 340,000 active | AID 504490;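 active means inhibition above a set limit, near 3 SD of compounds lacking own fluorescence, cut at about 54% in these data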;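 further: plate controls were DMSO wells for no effect and 5 µM unlabelled arrestin peptide for full effect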
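test system = AP2 appendage R879A on GSH beads | buffer or medium = PBS plus Tween 20 (0.05%) and BSA (0.1%) | incubation = 12 min plus 1 h, RT | detection = bead flow cytometry, FITC channel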
Exocytosis inh: lytic granule exocytosis inhibition | 0.66% of 360,000 active | inhibition, % at 10 µM | AID 651702 | TALL-104 LAMP-1 surface exposure, flow cytometry; cells stimulated with thapsigargin and PMA;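 active means inhibition above about 55%, limit read from the data; inconclusive means no clear call, values can overlap the other calls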
CendR NRP1 mod: NRP-1/CendR interaction modulation; inhibition, % at 25 µM; FAM-RPARPAR peptide binding to NRP-1, fluorescence polarization; 0.85% of 360,000 active; AID 602438;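 active means inhibition or corrected inhibition above about 18%, plus a signal ratio from 0.5 to 1.5, limit read from the data, passing the limit was not always enough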
ATG4B inhibitor: ATG4B (human) cysteine protease inhibition | Q9Y4P1 | ATG4B cleavage of LC3-PLA2, NBD-HPC fluorescence, 1 h | inhibition, % at 8.33 µM | 0.51% of 340,000 active | AID 504462; in the data active means inhibition above about 40%
Myeloid diff MLP: promotes myeloid progenitor differentiation; ER-HoxA9 myeloid progenitors, lysozyme-GFP differentiation, flow cytometry; calls only at 10 µM; 1% of 360,000 active; AID 624256;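 active means normalized GFP-positive differentiation at or above the plate's own cutoff, the solvent-only control mean plus 3 SD; inconclusive means no clear call, values can overlap the other calls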;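 further: cells exposed to compound for four days before flow analysis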
ABCB6 inh MLPCN: blocks the human ABCB6 transporter; K562-ABCB6 porphyrin accumulation, flow cytometry, 1 h; hits give low values; fluorescence ratio to DMSO, % at 10 µM; 0.19% of 360,000 active; AID 602162;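 active means fluorescence ratio to DMSO below 75%, the collection mean minus 3 SD; inconclusive means too few cells collected in the well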;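 further: signal is porphyrin accumulated inside mitochondria; 100% equals median channel fluorescence of DMSO control wells; lower ratio means ABCB6 inhibition with less porphyrin fluorescence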
The depositor's hits bear a star; i = inactive; u = inconclusive; x = not tested or not shown; + = active, no number. Hits are enriched below; roughly 3.3% of the tested compounds scored in any of these assays.

SMILES	Arrestin-AP2 inh	Exocytosis inh	CendR NRP1 mod	ATG4B inhibitor	Myeloid diff MLP	ABCB6 inh MLPCN
O=C(CNC(=O)c1ccc(S(=O)(=O)N2CCCC2)cc1)N/N=C/c1ccc(F)cc1	-3.2	-5.0	-2.7	-3.8	i	102.0
COC/C=C/C1=CC2=CC(=O)C(C)(OC(=O)c3cnc4ccccc4n3)C(=O)C2=CN1CCN1CCOCC1 (stereo unspecified)	10.9	2.9	7.7	-13.2	i	101.0
Clc1ccc(N=c2ssnc2Cl)cc1	3.7	82.4*	-2.6	-17.6	i	95.0
COc1cc(/C=N/NC(=O)c2ccc(NC(=O)C3CC3)cc2)ccc1OC(C)=O	-7.5	-1.1	26.9*	-2.4	i	95.0
Cc1cccc(OCCn2c(-c3ccco3)nc3ccccc32)c1	13.1	-0.4	27.9*	1.1	i	89.0
Cc1ccc2c(c1)Sc1c(ccc3ccccc13)N2	3.1	-4.3	47.7*	-4.8	i	101.0
Cc1ccc(C)c(N2CCN(C(=O)c3cc4ccccn4n3)CC2)c1	-1.2	-4.8	21.0*	-1.7	i	104.0
CCOC(=O)N1CCN(C(=O)CN(c2ccccc2)S(C)(=O)=O)CC1	6.1	-2.3	12.2	-8.6	i	102.0
O=C(COC(=O)Cc1c[nH]c2ccccc12)NC1CCS(=O)(=O)C1 (stereo unspecified)	-20.6	-2.2	-10.3	-2.6	i	93.0
CCOc1ccc(NC(=O)c2cc3ccccc3cc2OC)cc1	-26.3	-0.3	1.2	11.1	i	107.0
CCC1=C(OC(=O)N(CC)CC)N2C(=O)OC(=NCC3CC3)[C@]2(Cc2ccccc2)[C@H]2C1=CC[C@H]1C(=O)N(C)C(=O)[C@H]12	4.9	-4.9	25.5*	-5.8	i	98.0
Nc1cc(S(=O)(=O)N2CCOCC2)ccc1Oc1ccc(F)cc1	27.0	0.8	28.0*	11.2	i	80.0
O=C(/C=C/c1ccc(O)c(O)c1)c1ccc(S(=O)(=O)N2CCCCCC2)cc1	20.1	-3.0	21.5*	11.9	i	100.0
CCOC(=O)C(=O)N(Nc1ccccc1C)c1ccccc1C	-3.1	0.7	-13.9	-6.8	i	104.0
CC(NC(=O)c1cccc2c1Oc1ccccc1S2)C(=O)O (stereo unspecified)	x	17.2	-4.6	x	i	99.0
COc1ccc(S(=O)(=O)NCC2CCCO2)cc1NC(=O)c1ccc(Cl)cc1 (stereo unspecified)	21.7	4.4	-10.1	-4.1	i	103.0
COc1ccc(CCNC(=O)C2CCC(C(C)(C)C)CC2)cc1OC (stereo unspecified)	-15.8	2.9	34.0*	3.8	i	99.0
CC(C)[C@H](NC(=O)N1CC(=O)Nc2ccccc21)C(=O)N[C@H](Cc1c[nH]c2ccccc12)C(=O)O	4.1	3.9	9.0	-28.4	i	98.0
Fc1ccccc1N1CCN(c2cnc3ccccc3n2)CC1	-6.3	11.7	24.4*	7.2	i	95.0
O=C(c1cn[nH]c1)N1CCc2c([nH]c3ccccc23)C1c1c(F)cccc1Cl (stereo unspecified)	0.1	11.7	40.5*	30.7	i	100.0
COc1cccc(N2[C@@H](CC(C)=O)c3ccccc3S2(=O)=O)c1	5.2	-1.4	22.1*	1.4	i	99.0
O=C(Nc1cccc(-n2cccn2)c1)C1CCCN(Cc2ccccc2F)C1 (stereo unspecified)	-1.1	0.0	-2.1	6.0	i	103.0
Cc1cc(NS(=O)(=O)c2ccc(Nc3nc(-c4ccc(O)cc4)cs3)cc2)no1	-1.4	0.1	-4.7	-7.7	i	92.0
CCN1CCN(c2nc3ccccc3nc2C(C#N)C(=O)OC2CCCCC2)CC1 (stereo unspecified)	-0.7	11.3	-8.2	9.9	i	100.0
CCOC(=O)c1c(-c2ccc(C)o2)csc1NC(=O)CSc1nnnn1-c1ccccc1	1.3	94.6*	-8.7	-9.6	i	98.0
SMILES	Arrestin-AP2 inh	Exocytosis inh	CendR NRP1 mod	ATG4B inhibitor	Myeloid diff MLP	ABCB6 inh MLPCN
O=c1c(/C=C(\O)c2ccccc2)nc2ccccc2n1-c1ccccc1	12.3	1.1	-40.9	-21.2	+	979.0
CCN(CC)c1ccc(/C=c2\sc3nc4ccccc4n3c2=O)c(O)c1	-4.4	16.9	-35.9	29.9	+	139.0
O=C(CCCSc1nc2ccccc2[nH]1)Nc1nnc(-c2ccccc2)o1	-5.7	2.3	-6.0	-1.0	+	98.0
O=C(CNC(=O)c1ccccc1)NCC(=O)OCC(=O)c1ccc(F)cc1	-8.9	0.5	-4.0	-4.9	i	99.0
Cc1ccc(-c2csc3nnc(SCC(=O)NCc4ccc5c(c4)OCO5)n23)cc1	-1.1	1.9	-10.3	-5.9	i	99.0
CN1C=CC2=C(C#N)C(N)C(C#N)(C#N)[C@H](c3ccccc3)[C@H]2C1 (stereo partly specified)	30.2	1.3	23.4*	-1.6	i	95.0
C[C@H]1CN([C@@H](C)CO)C(=O)CCCn2cc(nn2)CO[C@@H]1CN(C)C(=O)Nc1ccc(N2CCN(C)CC2)cc1	x	-2.8	21.0*	x	i	94.0
COc1ccc(N(CC(=O)O)S(=O)(=O)c2ccc(C)cc2)cc1Cl	10.7	2.3	6.9	-1.9	i	103.0
COc1ccc2oc(C(=O)OCC(=O)N3CCC(C)CC3)c(C)c2c1	9.4	-0.1	12.7	-4.4	i	95.0
COC(=O)[C@@]1(Cc2ccccc2)C=C[C@@H](C)N1C(C)=O	-0.8	48.3	-4.7	-0.4	i	98.0
CCc1cccc(CC)c1NC(=O)c1cccc(NC(=O)c2ccccc2)c1	15.2	-5.3	-5.3	-6.0	+	96.0
Cc1ccccc1C(=O)/C(C#N)=N/Nc1c(C)n(C)n(-c2ccccc2)c1=O	35.5	0.6	-0.7	-6.1	i	101.0
S=C(NCCCN1CCOCC1)NCCCN1CCOCC1	31.8	-5.1	-1.7	2.0	i	100.0
Cc1ccccc1OCC(=O)Nc1sc2c(c1C#N)CC(C)(C)NC2(C)C	-15.4	59.4*	-1.9	1.9	i	95.0
CC(C)(C)OC(=O)C[C@H]1C/C=C\C[C@@H](CC(=O)NCCO)C(=O)NC[C@@H](c2ccccc2)OC1=O	0.7	19.5	20.1*	-10.3	i	96.0
CC(=O)Nc1ccc(NC(=O)Nc2cc(C)cc(C)c2)cc1	-4.2	-9.5	8.0	-3.1	i	97.0
CCOC(=O)CCc1nc2ccccc2[nH]1	2.4	-1.7	2.3	-9.6	i	97.0
O=C1c2ccccc2C(=O)C12OC2c1ccc(Cl)cc1Cl (stereo unspecified)	8.8	-1.8	5.3	-8.0	u	100.0
CC(c1ccncc1)C(C)c1ccncc1 (stereo unspecified)	-3.7	-0.5	23.0*	-9.1	i	94.0
Cc1ccc(C(=O)NCc2ccco2)o1	3.7	-0.1	-11.6	3.0	+	92.0
O=C(Nc1ccc([N+](=O)[O-])cc1)Nc1cnccn1	-8.0	-0.7	-12.6	-12.1	i	98.0
Cc1nc(SCC(=O)N(C)C2CCS(=O)(=O)C2)c2ccccc2n1 (stereo unspecified)	-10.4	-0.5	8.1	-1.7	i	99.0
